Measured values gathered from unrelated publications.
Compare with care: the assays were run in different laboratories.
Method: competition with immobilised ligand
RPS6KA1 C-terminal kinase domain: Ribosomal protein S6 kinase alpha-1, C-terminal kinase domain (RPS6KA1, Homo sapiens, UniProt Q15418)
RPS6KA1 N-terminal kinase domain: Ribosomal protein S6 kinase alpha-1, N-terminal kinase domain (RPS6KA1, Homo sapiens, UniProt Q15418)

Compound	target	test	setting	remaining binding [%]
O=C(c1ccc(Nc2ncc(Cl)c(-c3cc4ccccc4s3)n2)cc1)N1CCC(N2CCCC2)CC1	RPS6KA1 C-terminal kinase domain	binding	1 µM	82
C=CC(=O)N1CCC(C(=O)NCC(=O)N2CCN(c3nc(-c4cnc(N)nc4C(F)F)nc(N4CCOCC4)n3)CC2)CC1	RPS6KA1 N-terminal kinase domain	binding	1 µM	100
COc1cnc(Nc2cccc(S(N)(=O)=O)c2)nc1N1CCN(c2ccccc2)C(=O)C1	RPS6KA1 N-terminal kinase domain	binding	1 µM	100
COc1ncc2cc3ccccc3nc2c1C#N	RPS6KA1 C-terminal kinase domain	cell-free assay	5 µM	49
Nc1ncc2c(n1)-c1c([nH]c3ccc(C#CC4CC4)cc13)CCCC2	RPS6KA1 C-terminal kinase domain	binding	1 µM	86
O=C(c1ccc(Nc2ncc(Cl)c(-c3ccc(Cl)s3)n2)cc1)N1CCC(N2CCCC2)CC1	RPS6KA1 N-terminal kinase domain	binding	1 µM	53
CN(C)c1ncc(F)c(-c2cnn3ncccc23)n1	RPS6KA1 N-terminal kinase domain	binding	1 µM	100
O=C(Nc1c[nH]nc1C(=O)NC1CCNCC1)c1cc(F)cc(F)c1	RPS6KA1 N-terminal kinase domain	binding	1 µM	100
CNC(=O)[C@@H]1CC[C@@H](n2c(-c3ccc4cnccc4c3)nc3ccc(C(=O)NCc4cccc(C(N)=O)c4)cc32)C1	RPS6KA1 N-terminal kinase domain	binding	1 µM	100
O=C(NCC1CCOCC1)c1n[nH]cc1NC(=O)c1c(F)cccc1F	RPS6KA1 N-terminal kinase domain	binding	1 µM	93
c1cncc(-c2cccc(Nc3nccc(NC4CCCCC4)n3)c2)c1	RPS6KA1 C-terminal kinase domain	binding	10 µM	99
O=C(NCCCN1CCOCC1)c1ccc(Nc2ncc(Cl)c(-c3ccc(Cl)s3)n2)cc1	RPS6KA1 N-terminal kinase domain	binding	1 µM	55
CC(C)CC(=O)N1CCc2nc(-c3ccc(Br)cc3)nc(N(C)Cc3ccccc3)c2C1	RPS6KA1 N-terminal kinase domain	cell-free assay	0.1 µM	93
COc1ccnn2ncc(-c3ccnc(N(C)C)n3)c12	RPS6KA1 N-terminal kinase domain	binding	1 µM	100
O=C(c1ccc(Nc2nccc(-c3cc4ccccc4s3)n2)cc1)N1CCC(N2CCCC2)CC1	RPS6KA1 N-terminal kinase domain	binding	1 µM	100
O=C(NCCCC1CCCCC1)c1ccc(CNC(=O)c2cnn(-c3ccccc3)c2C(F)(F)F)cc1	RPS6KA1 N-terminal kinase domain	cell-free assay	0.1 µM	100

Compound	target	test	setting	remaining binding [%]
COc1cnc(Nc2cccc(S(N)(=O)=O)c2)nc1N1CCN(c2ccccc2)CC1	RPS6KA1 C-terminal kinase domain	binding	1 µM	83
Cc1cnn2ncc(-c3ccnc(N(C)C)n3)c2c1	RPS6KA1 N-terminal kinase domain	binding	1 µM	100
FC(F)(F)Oc1cccc(-c2cnc3ccc(-c4ccncc4)nn23)c1	RPS6KA1 C-terminal kinase domain	binding	5 µM	41
CCN1CCN(Cc2ccc(C(=O)Nc3ccc(C)c(Oc4ccc5c(c4)CC(=O)N5)c3)cc2C(F)(F)F)CC1	RPS6KA1 N-terminal kinase domain	binding	1 µM	91
CCS(=O)(=O)c1cc2cc(C[C@@](O)(CC(C)(C)c3ccc(F)cc3C(N)=O)C(F)(F)F)[nH]c2cn1	RPS6KA1 N-terminal kinase domain	cell-free assay	1 µM	100
CN(CCCC(F)(F)F)c1nccc(-c2cnn3ncccc23)n1	RPS6KA1 N-terminal kinase domain	binding	1 µM	100
CC(=O)c1c(NS(C)(=O)=O)c2cc(-c3ccc(Cl)cc3)c(-c3ccc(Cl)cc3Cl)nc2n(C)c1=O	RPS6KA1 C-terminal kinase domain	cell-free assay	1 µM	88
O=C(NCCCN1CCOCC1)c1ccc(Nc2nccc(-c3cc4ccccc4s3)n2)cc1	RPS6KA1 N-terminal kinase domain	binding	1 µM	87
CO[C@@H](C)c1c(Nc2ccc([C@@H](N(C)C(=O)C3CCS(=O)(=O)CC3)C(F)(F)F)cc2)cnc2cc(Cl)nn12	RPS6KA1 C-terminal kinase domain	cell-free assay	1 µM	99
C[C@@H](c1ccc(-n2cnc3c(N)ncnc32)cc1)N1CCc2nn(C)c(Cc3ccccc3)c2C1=O	RPS6KA1 C-terminal kinase domain	binding	0.1 µM	100
C[C@@H]1CCN(c2nccc(-c3cnn4ncccc34)n2)C1	RPS6KA1 C-terminal kinase domain	binding	1 µM	47
COc1cc(-c2cn(C3CCc4c(F)cccc4N(CC(F)(F)F)C3=O)nn2)ccc1-n1cnc(C)c1 (centres unmarked)	RPS6KA1 C-terminal kinase domain	cell-free assay	1 µM	100
CN(c1nccc(-c2cnn3ncccc23)n1)C1CC1	RPS6KA1 N-terminal kinase domain	binding	1 µM	100
O=C(Nc1cccnn1)N1CC(C/C=C/c2cncc(Oc3ccc(C(F)(F)F)cn3)n2)C1	RPS6KA1 C-terminal kinase domain	cell-free assay	1 µM	92
N[C@@H]1CCN(c2nccc(-c3cnn4ncccc34)n2)C1	RPS6KA1 N-terminal kinase domain	binding	1 µM	100
O=C(NCc1ncc(C(F)(F)F)cc1Cl)c1ccc2c(c1)C1(CCS(=O)(=O)CC1)[C@H](C1CC1)N2S(=O)(=O)c1ccc(F)cc1	RPS6KA1 C-terminal kinase domain	cell-free assay	1 µM	99
